Experimental data reported in ChEMBL document CHEMBL4184339, “NMR Biochemical Assay for Oxidosqualene Cyclase: Evaluation of Inhibitor Activities on Trypanosoma cruzi and Human Enzymes” (J Med Chem, 2018).

Experiments:
Trypanosoma cruzi [1] = test: Parasiticidal activity against amastigote stage of Trypanosoma cruzi Tulahuen infected in mouse brain fibroblast assessed as time duration of effect at 19.2 microM preincubated for 5 days followed by another 10 days incubation with fresh compound; type: functional
Trypanosoma cruzi [2] = test: Parasiticidal activity against amastigote stage of Trypanosoma cruzi Tulahuen infected in mouse brain fibroblast assessed as time duration of effect at 9.6 microM preincubated for 5 days followed by another 10 days incubation with fresh compound; type: functional
Trypanosoma cruzi [3] = test: Antiparasitic activity against epimastigote stage of Trypanosoma cruzi Tulahuen assessed as inhibition of parasite proliferation after 48 hrs by Alamar Blue assay; type: functional, organism-based
Method in brief: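 Epimastigotes (one million per assay) were cultured in LIT medium with 10% newborn calf serum and co-incubated with compound. Afterwards, alamarBlue was added and fluorescence was read as a measure of viability.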

[4] = Selectivity ratio of IC50 for human C-terminal His6-tagged OSC to IC50 for Trypanosoma cruzi strain CL Brener C-terminal His6-tagged OSC
Lanosterol synthase = target: T1, Lanosterol synthase (Homo sapiens, UniProt P48449); test: Inhibition of human C-terminal His6-tagged OSC expressed in Pichia pastoris GS115 using 2,3-oxidosqualene as substrate after 90 mins by 1H NMR method
T1 sequence (P48449 whole entry): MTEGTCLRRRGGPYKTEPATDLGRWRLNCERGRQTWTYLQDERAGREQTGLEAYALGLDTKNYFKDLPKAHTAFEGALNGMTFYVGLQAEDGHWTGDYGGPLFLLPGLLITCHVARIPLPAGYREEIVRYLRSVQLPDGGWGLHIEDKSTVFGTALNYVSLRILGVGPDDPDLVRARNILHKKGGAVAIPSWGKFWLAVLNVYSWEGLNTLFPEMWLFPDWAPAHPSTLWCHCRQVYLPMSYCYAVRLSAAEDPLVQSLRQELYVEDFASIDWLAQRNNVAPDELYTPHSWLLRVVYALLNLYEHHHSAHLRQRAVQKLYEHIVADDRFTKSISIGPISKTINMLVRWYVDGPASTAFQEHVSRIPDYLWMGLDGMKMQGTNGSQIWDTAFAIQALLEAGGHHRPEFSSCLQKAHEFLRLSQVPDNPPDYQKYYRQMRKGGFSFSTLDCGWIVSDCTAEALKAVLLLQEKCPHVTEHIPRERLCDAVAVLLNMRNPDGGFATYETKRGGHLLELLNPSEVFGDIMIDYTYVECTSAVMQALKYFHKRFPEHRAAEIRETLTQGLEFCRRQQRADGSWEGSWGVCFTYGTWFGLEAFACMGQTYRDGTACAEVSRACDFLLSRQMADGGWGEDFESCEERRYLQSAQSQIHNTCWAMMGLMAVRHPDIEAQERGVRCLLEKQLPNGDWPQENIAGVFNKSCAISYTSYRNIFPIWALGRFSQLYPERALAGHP
Method in brief: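 Human OSC was expressed in Pichia pastoris GS115 using BMGY at 30 °C for 3 days, then BMMY methanol induction at 25 °C for 2 days. Purification included a Superdex 200 step, with buffers containing 0.2% Triton X-100 or 0.2–0.8% β-octylglucoside. Product was measured by NMR with factor analysis, and IC50 was fitted from the first-factor score.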

[5] = Inhibition of Trypanosoma cruzi strain CL Brener C-terminal His6-tagged OSC expressed in Pichia pastoris GS115 using 2,3-oxidosqualene as substrate after 20 mins by 1H NMR method
Method in brief: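 T. cruzi OSC was expressed in Pichia pastoris GS115, first grown in BMGY ([…]glycerol) at 30 °C for 3 days and then induced in BMMY (1% methanol) at 25 °C for 2 days. Cells were homogenized in Tris-HCl pH 7.5 with 250 mM NaCl. Purification buffers contained 0.2% Triton X-100 or 0.2–1.2% β-octylglucoside. The substrate, 2,3-oxidosqualene, was in 10 mM sodium phosphate buffer with varied inhibitor. Reactions started with 19 nM enzyme (final) and ran at 37 °C for 20 min. Lanosterol was quantified by 1H NMR with factor analysis, and IC50 was taken from a fit of the first-factor score.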

Trypanosoma cruzi [6] = test: Parasiticidal activity against amastigote stage of Trypanosoma cruzi Tulahuen infected in mouse brain fibroblast assessed as time duration of effect at 10.9 microM preincubated for 5 days followed by another 10 days incubation with fresh compound; type: functional
Trypanosoma cruzi [7] = test: Parasiticidal activity against amastigote stage of Trypanosoma cruzi Tulahuen infected in mouse brain fibroblast assessed as time duration of effect at 21.8 microM preincubated for 5 days followed by another 10 days incubation with fresh compound; type: functional

## O=C(Cn1ccnc1[N+](=O)[O-])NCc1ccccc1 [BENZNIDAZOLE]
Trypanosoma cruzi [1]
  Time: 53 days
Trypanosoma cruzi [2]
  Time: 35 days

## C=CCN(C)Cc1ccc(N2CCC(N(C)S(=O)(=O)c3ccc(Cl)cc3)CC2)cc1.Cl.Cl
Trypanosoma cruzi [3]
  IC50: 110 nM
[4]
  Ratio IC50: 0.38
Lanosterol synthase
  IC50: 16 nM
[5]
  IC50: 42 nM
Trypanosoma cruzi [1]
  Time: 80 days
Trypanosoma cruzi [2]
  Time: 62 days

## CN(C)CCOc1ccc(OC2CCN(S(=O)(=O)c3ccc(F)cc3)CC2)cc1.Cl
Trypanosoma cruzi [3]
  IC50: 2150 nM
Trypanosoma cruzi [6]
  Time: 21 days
[4]
  Ratio IC50: 2.7
Lanosterol synthase
  IC50: 120 nM
[5]
  IC50: 44 nM
Trypanosoma cruzi [7]
  Time: 29 days

## C=CCN(C)CCCCCCOc1ccc(C(=O)c2ccc(Br)cc2)c(F)c1
[5]
  IC50: 13 nM

## CN(C)Cc1ccc(N2CCC(N(C)S(=O)(=O)c3ccc(Cl)cc3)CC2)cc1
[4]
  Ratio IC50: 1.6
Lanosterol synthase
  IC50: 230 nM
[5]
  IC50: 140 nM
